Measurements: ChEMBL document CHEMBL1154468, “Synthesis and evaluation of fluoroquinolone derivatives as substrate-based inhibitors of bacterial efflux pumps” (2008)
Values after ≈ are worked out from the molar mass of the structure shown. Active and inactive are the calls of the source. No cut-off for these calls is given here.

Experiments:
Staphylococcus aureus [1] = assay: Antibacterial activity against Staphylococcus aureus K1758-A overexpressing mepA by broth microdilution technique; type: functional
Procedure, shortened: (§1)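 S. aureus K1758-P is the susceptible control for K1758-A, a K1758-background strain carrying a constructed plasmid for mepA overexpression. MIC was determined on both.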

Staphylococcus aureus [2] = assay: Antibacterial activity against Staphylococcus aureus K1758-P by broth microdilution technique; type: functional; procedure, shortened: as §1
Staphylococcus aureus [3] = assay: Antibacterial activity against Staphylococcus aureus K2361 overexpressing norA by broth microdilution technique; type: functional
Procedure, shortened: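 MIC assessed on norA-overexpressing S. aureus K2361, paired with K1902 as its susceptible control.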

Staphylococcus aureus [4] = assay: Antibacterial activity against Staphylococcus aureus K1902 by broth microdilution technique; type: functional
Pseudomonas aeruginosa [5] = assay: Antibacterial activity against Pseudomonas aeruginosa K1536 overexpressing mexCD by broth microdilution technique; type: functional
Procedure, shortened: (§2)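 MIC tested on P. aeruginosa PAO1, the susceptible control, and on its derivatives OCR1 (mexAB overexpresser) and K1536 (mexCD overexpresser).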

Pseudomonas aeruginosa [6] = assay: Antibacterial activity against Pseudomonas aeruginosa OCR1 overexpressing mexAB by broth microdilution technique; type: functional; procedure, shortened: as §2
Pseudomonas aeruginosa [7] = assay: Antibacterial activity against Pseudomonas aeruginosa PAO1 by broth microdilution technique; type: functional; procedure, shortened: as §2
Escherichia coli [8] = assay: Antibacterial activity against Escherichia coli AG102 overexpressing acrAB by broth microdilution technique; type: functional
Procedure, shortened: (§3)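 MIC determined against E. coli AG102, an acrAB overexpresser, alongside its susceptible parental control AG100.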

Escherichia coli [9] = assay: Antibacterial activity against Escherichia coli AG100 by broth microdilution technique; type: functional; procedure, shortened: as §3
Staphylococcus aureus [10] = assay: Inhibition of MepA efflux pump in Staphylococcus aureus K2361 assessed as reduction of ethidium bromide efflux at 10 uM for 5 mins; settings: in the assay text read “K1758-A” for “K2361”
Staphylococcus aureus [11] = assay: Inhibition of MepA efflux pump in Staphylococcus aureus K2361 assessed as reduction of ethidium bromide efflux at 2 uM for 5 mins; settings: in the assay text read “K1758-A” for “K2361”
Staphylococcus aureus [12] = assay: Inhibition of MepA efflux pump in Staphylococcus aureus K2361 assessed as reduction of ethidium bromide efflux at 0.5 uM […]; settings: in the assay text read “K1758-A” for “K2361”
[13] = target: T1, Quinolone resistance protein NorA (Staphylococcus aureus) (UniProt P0A0J7); assay: Inhibition of NorA efflux pump in Staphylococcus aureus K2361 assessed as reduction of ethidium bromide efflux at 10 uM for 5 mins
T1 sequence (whole entry): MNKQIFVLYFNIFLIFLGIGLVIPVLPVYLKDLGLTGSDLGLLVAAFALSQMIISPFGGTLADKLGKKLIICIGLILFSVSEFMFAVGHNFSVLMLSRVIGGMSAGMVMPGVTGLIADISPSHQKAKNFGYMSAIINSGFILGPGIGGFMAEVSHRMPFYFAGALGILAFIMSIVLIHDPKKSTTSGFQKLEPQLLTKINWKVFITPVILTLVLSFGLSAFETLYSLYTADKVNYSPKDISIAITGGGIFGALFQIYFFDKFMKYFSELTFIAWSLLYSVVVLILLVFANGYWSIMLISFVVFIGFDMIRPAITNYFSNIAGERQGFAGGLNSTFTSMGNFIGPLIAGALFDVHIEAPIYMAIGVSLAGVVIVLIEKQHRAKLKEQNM

[14] = target: T1, Quinolone resistance protein NorA (Staphylococcus aureus); assay: Inhibition of NorA efflux pump in Staphylococcus aureus K2361 assessed as reduction of ethidium bromide efflux at 2 uM for 5 mins
[15] = target: T1, Quinolone resistance protein NorA (Staphylococcus aureus); assay: Inhibition of NorA efflux pump in Staphylococcus aureus K2361 assessed as reduction of ethidium bromide efflux at 0.5 uM […]
Staphylococcus aureus [16] = assay: Inhibition of MepA efflux pump in Staphylococcus aureus K2361 assessed as reduction of ethidium bromide efflux at 30 uM for 5 mins; settings: in the assay text read “K1758-A” for “K2361”
[17] = target: T1, Quinolone resistance protein NorA (Staphylococcus aureus); settings: 30 uM
Staphylococcus aureus [18] = assay: Antibacterial activity against ciprofloxacin-resistant Staphylococcus aureus at > 100 ug/ml by broth microdilution technique; type: functional, organism-based
[19] = target: T1, Quinolone resistance protein NorA (Staphylococcus aureus); assay: Inhibition of NorA efflux pump in Staphylococcus aureus K2361 assessed as reduction of ethidium bromide efflux for 5 mins
Staphylococcus aureus [20] = assay: Inhibition of MepA efflux pump in Staphylococcus aureus […] assessed as reduction of ethidium bromide efflux for 5 mins

Row | SMILES | MIC (Staphylococcus aureus [1]) [µg/mL] | MIC (Staphylococcus aureus [2]) [µg/mL] | MIC (Staphylococcus aureus [3]) [µg/mL] | MIC (Staphylococcus aureus [4]) [µg/mL] | MIC (Pseudomonas aeruginosa [5]) [µg/mL] | MIC (Pseudomonas aeruginosa [6]) [µg/mL] | MIC (Pseudomonas aeruginosa [7]) [µg/mL] | MIC (Escherichia coli [8]) [µg/mL] | MIC (Escherichia coli [9]) [µg/mL] | inhibition [15] [%] | also measured
1 | CC1COc2c(N3CCN(C)CC3)c(F)cc3c(=O)c(C(=O)O)cn1c23 (stereo not given) [OFLOXACIN] | 1.25 (≈ 3.46 µM) | 0.63 (≈ 1.74 µM) | 2.5 (≈ 6.92 µM) | 0.63 (≈ 1.74 µM) | 6.25 (≈ 17.3 µM) | 6.25 (≈ 17.3 µM) | 1.25 (≈ 3.46 µM) | 0.16 (≈ 0.443 µM) | 0.08 (≈ 0.221 µM) | – | –
2 | NCCC[C@@H](NC(=O)[C@@H](N)Cc1ccccc1)C(=O)N1CCN(c2cc3c(cc2F)c(=O)c(C(=O)O)cn3C2CC2)CC1 | > 10 | 10 (≈ 16.9 µM) | > 10 | 10 (≈ 16.9 µM) | 50 (≈ 84.4 µM) | 50 (≈ 84.4 µM) | 50 (≈ 84.4 µM) | 10 (≈ 16.9 µM) | 10 (≈ 16.9 µM) | – | –
3 | NCCC[C@H](N)C(=O)N[C@@H](Cc1ccccc1)C(=O)N1CCN(c2cc3c(cc2F)c(=O)c(C(=O)O)cn3C2CC2)CC1 | – | > 10 | – | > 10 | 50 (≈ 84.4 µM) | 50 (≈ 84.4 µM) | 50 (≈ 84.4 µM) | 10 (≈ 16.9 µM) | 10 (≈ 16.9 µM) | – | –
4 | CC1COc2c(NCc3ccc(NC(=O)Nc4ccccc4)cc3)c(F)cc3c(=O)c(C(=O)O)cn1c23 (stereo not given) | – | > 100 | 100 (≈ 199 µM) | > 100 | 100 (≈ 199 µM) | 50 (≈ 99.5 µM) | 50 (≈ 99.5 µM) | 10 (≈ 19.9 µM) | 10 (≈ 19.9 µM) | 73.6 | inhibition (Staphylococcus aureus [10]): 84.1%; inhibition (Staphylococcus aureus [11]): 65.9%; inhibition (Staphylococcus aureus [12]): 53.4%; inhibition [13]: 96.4%; inhibition [14]: 85.6%
5 | NCc1ccc(NC(=O)Nc2ccccc2)cc1 | – | – | – | – | – | – | – | – | – | 20 | –
6 | NCc1ccc(NC(=O)Nc2ccc(Cl)cc2)cc1 | – | – | – | – | – | – | – | – | – | 20 | –
7 | O=C(Nc1ccccc1)Nc1ccccc1 | – | – | – | – | – | – | – | – | – | 20 | –
8 | COC(=O)[C@H]1[C@H]2C[C@@H]3c4[nH]c5cc(OC)ccc5c4CCN3C[C@H]2C[C@@H](OC(=O)c2cc(OC)c(OC)c(OC)c2)[C@@H]1OC | – | – | – | – | – | – | – | – | – | – | inhibition (Staphylococcus aureus [16]): 32%; inhibition [17]: 81%
9 | O=C(O)c1cn(C2CC2)c2cc(N3CCNCC3)c(F)cc2c1=O [CIPROFLOXACIN] | 0.63 (≈ 1.9 µM) | 0.16 (≈ 0.483 µM) | 2.5 (≈ 7.54 µM) | 0.16 (≈ 0.483 µM) | 0.78 (≈ 2.35 µM) | 0.78 (≈ 2.35 µM) | 0.16 (≈ 0.483 µM) | 0.04 (≈ 0.121 µM) | ≤ 0.019 | – | –
10 | O=C(Nc1ccccc1)Nc1ccc(CN2CCN(c3cc4c(cc3F)c(=O)c(C(=O)O)cn4C3CC3)CC2)cc1 | 0.63 (≈ 1.13 µM) | 0.63 (≈ 1.13 µM) | 1.25 (≈ 2.25 µM) | 0.31 (≈ 0.558 µM) | 50 (≈ 90 µM) | 50 (≈ 90 µM) | 50 (≈ 90 µM) | 10 (≈ 18 µM) | 5 (≈ 9 µM) | – | Activity (Staphylococcus aureus [18]): inactive; Activity [19]: inactive; Activity (Staphylococcus aureus [20]): inactive
